Experimental data as given in paper PMC2659725 (Archives of biochemistry and biophysics, 2009).
pIC50, pKd: −log10 of the molar value. “Also recorded” adds a separate entry of the source. Like-named read-outs stand apart in the source and are kept apart here. Blank lines part the entries; values can stand above or below the compound they belong to.

Columns and labels:
tubulin [1] = biological target: tubulin (Bos taurus, UniProt P81947+Q6B856); format: biochemical, bovine; settings: for Effect on paclitaxel-induced tubulin assembly: 30 μM tubulin, 30 μM paclitaxel
[2] = system: taxoid site of microtubules; test: Displacement of a fluorescent taxoid analog from microtubules; format: binding; settings: fluorescence anisotropy; personal communication, Dr. Fernando Díaz
microtubules = microtubules (Bos taurus, UniProt P81947+Q6B856); test: Lengths of paclitaxel-induced microtubules by electron microscopy; format: biochemical, bovine; settings: for Mean microtubule length ± SD, Average / Mean microtubule length ± SD, Experiment I / Mean microtubule length ± SD, Experiment II: paclitaxel-induced microtubules
In short: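 Paclitaxel-induced polymers were formed with GDP at the stated levels and monitored turbidimetrically. Samples were placed on carbon-coated formvar copper grids and stained with 1% uranyl acetate. Lengths were measured from EM negatives.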

[3] = system: subtilisin-treated tubulin; test: Paclitaxel-induced assembly of subtilisin-treated tubulin; format: biochemical, bovine; settings: same tubulin concentration (10 μM)
tubulin E-site = settings: read-out: Kd for GDP binding to the E-site; cited from earlier work
tubulin with MAPs = tubulin with MAPs (Bos taurus, UniProt P81947+Q6B856); test: Paclitaxel-induced tubulin assembly with heat-treated MAPs; format: biochemical, bovine
tubulin [4] = settings: paclitaxel, 37 °C, cited from earlier work
tubulin [5] = test: Critical concentration of tubulin for paclitaxel-induced assembly; format: biochemical, bovine; settings: 10 μM paclitaxel
In short: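 Bovine brain tubulin, MAP-free, carrying E-site GDP and N-site GTP, with no exogenous GTP or Mg2+. Assay buffer 0.1 M Mes (pH 6.9) with 10 μM paclitaxel, plus heat-treated MAPs or MAPs with GTP where indicated. Components mixed at 0 °C, held 2 min, jumped to 30 °C and followed about 30 min. Turbidity read at 350 nm.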

tubulin (Bos taurus, UniProt P81947+Q6B856), sequence (P81947 whole entry): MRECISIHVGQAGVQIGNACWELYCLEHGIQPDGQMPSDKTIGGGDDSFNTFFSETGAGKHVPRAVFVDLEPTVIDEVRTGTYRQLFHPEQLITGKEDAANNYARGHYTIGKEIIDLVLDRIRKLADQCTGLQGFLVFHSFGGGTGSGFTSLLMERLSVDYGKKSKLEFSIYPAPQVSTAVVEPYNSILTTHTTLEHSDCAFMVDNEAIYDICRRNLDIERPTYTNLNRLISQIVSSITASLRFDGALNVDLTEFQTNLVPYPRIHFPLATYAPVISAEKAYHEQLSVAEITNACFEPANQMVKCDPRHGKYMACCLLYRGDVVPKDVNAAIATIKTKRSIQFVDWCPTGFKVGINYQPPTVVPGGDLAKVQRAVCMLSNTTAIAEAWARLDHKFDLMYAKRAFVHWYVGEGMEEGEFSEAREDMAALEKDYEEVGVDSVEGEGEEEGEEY
tubulin (Bos taurus, UniProt P81947+Q6B856), sequence (Q6B856 whole entry): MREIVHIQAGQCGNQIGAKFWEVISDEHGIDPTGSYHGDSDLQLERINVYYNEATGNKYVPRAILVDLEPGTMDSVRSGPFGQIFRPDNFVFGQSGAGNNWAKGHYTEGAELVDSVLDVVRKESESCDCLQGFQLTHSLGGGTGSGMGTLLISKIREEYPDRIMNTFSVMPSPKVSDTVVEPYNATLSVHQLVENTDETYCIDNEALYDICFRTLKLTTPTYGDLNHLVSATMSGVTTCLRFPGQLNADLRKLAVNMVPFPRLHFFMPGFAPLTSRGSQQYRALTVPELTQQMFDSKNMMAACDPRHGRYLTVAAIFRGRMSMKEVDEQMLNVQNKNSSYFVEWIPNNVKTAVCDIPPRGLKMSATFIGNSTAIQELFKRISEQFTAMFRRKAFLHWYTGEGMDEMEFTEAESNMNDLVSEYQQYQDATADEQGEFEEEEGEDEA
microtubules, sequence (P81947 whole entry): as the sequence (P81947 whole entry) above
microtubules, sequence (Q6B856 whole entry): as the sequence (Q6B856 whole entry) above
tubulin with MAPs, sequence (P81947 whole entry): as the sequence (P81947 whole entry) above
tubulin with MAPs, sequence (Q6B856 whole entry): as the sequence (Q6B856 whole entry) above

SMILES: Nc1ncnc2c1ncn2[C@@H]1O[C@H](COP(=O)(O)OP(=O)(O)O)[C@@H](O)[C@H]1O [ADP]
Effect on paclitaxel-induced tubulin assembly (tubulin [1]; no exogenous GTP): had any inhibitory effect, nor did

SMILES: Nc1ncnc2c1ncn2[C@@H]1O[C@H](COP(=O)(O)OP(=O)(O)OP(=O)(O)O)[C@@H](O)[C@H]1O [ATP]
Effect on paclitaxel-induced tubulin assembly (tubulin [1]; no exogenous GTP): weak inhibitory effect; also recorded: extensive inhibition; also recorded: inhibited

SMILES: Nc1ccn([C@@H]2O[C@H](COP(=O)(O)OP(=O)(O)O)[C@@H](O)[C@H]2O)c(=O)n1 [CDP]
Effect on paclitaxel-induced tubulin assembly (tubulin [1]; no exogenous GTP): had any inhibitory effect, nor did

SMILES: Nc1ccn([C@@H]2O[C@H](COP(=O)(O)OP(=O)(O)OP(=O)(O)O)[C@@H](O)[C@H]2O)c(=O)n1 [CTP]
Effect on paclitaxel-induced tubulin assembly (tubulin [1]; no exogenous GTP): Still weaker effects

SMILES: Nc1nc2c(ncn2[C@@H]2O[C@H](COP(=O)(O)OP(=O)(O)O)[C@@H](O)[C@H]2O)c(=O)[nH]1 [GDP]
Displacement of fluorescent taxoid analog from microtubules [2]: unable to displace the fluorescent taxoid
Mean microtubule length ± SD, Average (microtubules; 5 μM GDP): 2.8 ± 2.1 μm
Mean microtubule length ± SD, Experiment I (microtubules; 5 μM GDP): 3.7 ± 2.2 μm
Mean microtubule length ± SD, Experiment II (microtubules; 5 μM GDP): 2.1 ± 1.5 μm
Mean microtubule length ± SD, Average (microtubules; 10 μM GDP): 2.8 ± 2.1 μm
Mean microtubule length ± SD, Experiment I (microtubules; 10 μM GDP): 3.5 ± 2.3 μm
Mean microtubule length ± SD, Experiment II (microtubules; 10 μM GDP): 2.2 ± 1.6 μm
Mean microtubule length ± SD, Average (microtubules; 50 μM GDP): 2.7 ± 2.4 μm
Mean microtubule length ± SD, Experiment I (microtubules; 50 μM GDP): 4.5 ± 3.2 μm
Mean microtubule length ± SD, Experiment II (microtubules; 50 μM GDP): 2.0 ± 1.5 μm
Change in average microtubule length (microtubules; whatever the GDP concentration (5-50 μM)): essentially no change
IC50 with subtilisin-treated tubulin lower than value obtained with MAPs [3]: about 40%
Effect on paclitaxel-induced tubulin assembly (tubulin [1]; 5 μM GDP): significant inhibitory effect
Effect on paclitaxel-induced tubulin assembly (tubulin [1]; 100 μM GDP): almost totally eliminated
Increase of the IC50 when 2 mM MgCl2 was added (tubulin [1]; 57 vs 15 μM): ~4 fold
pKd (tubulin E-site): 7.22 to 7.70

SMILES: COc1cc2cc(c1Cl)N(C)C(=O)C[C@H](OC(=O)[C@H](C)N(C)C(C)=O)[C@]1(C)O[C@H]1[C@H](C)[C@@H]1C[C@@](O)(NC(=O)O1)[C@H](OC)/C=C/C=C(\C)C2 [maytansine]
pIC50 (tubulin with MAPs): > 5.30
pIC50 (tubulin [1]): > 5.30

SMILES: COc1cc([C@@H]2c3cc4c(cc3[C@H](O)[C@H]3COC(=O)[C@H]23)OCO4)cc(OC)c1OC [podophyllotoxin, Podophyllotoxin]
pIC50 (tubulin with MAPs): > 5.30

More lines, main results first:

Effect on paclitaxel-induced tubulin assembly (tubulin [1]; no exogenous GTP): enhancing assembly
SMILES: Nc1nc2c(ncn2[C@@H]2O[C@H](COP(=O)(O)OP(=O)(O)OP(=O)(O)O)[C@@H](O)[C@H]2O)c(=O)[nH]1 [GTP]

Effect on paclitaxel-induced tubulin assembly (tubulin [1]; no exogenous GTP): had any inhibitory effect, nor did
SMILES: O=c1[nH]cnc2c1ncn2[C@@H]1O[C@H](COP(=O)(O)OP(=O)(O)O)[C@@H](O)[C@H]1O [IDP]

Effect on paclitaxel-induced tubulin assembly (tubulin [1]; no exogenous GTP): stimulatory
SMILES: O=c1[nH]cnc2c1ncn2[C@@H]1O[C@H](COP(=O)(O)OP(=O)(O)OP(=O)(O)O)[C@@H](O)[C@H]1O [ITP]

Effect on paclitaxel-induced tubulin assembly (tubulin [1]; no exogenous GTP): had any inhibitory effect, nor did
SMILES: O=c1ccn([C@@H]2O[C@H](COP(=O)(O)OP(=O)(O)O)[C@@H](O)[C@H]2O)c(=O)[nH]1 [UDP]

Effect on paclitaxel-induced tubulin assembly (tubulin [1]; no exogenous GTP): stimulatory
SMILES: O=c1ccn([C@@H]2O[C@H](COP(=O)(O)OP(=O)(O)OP(=O)(O)O)[C@@H](O)[C@H]2O)c(=O)[nH]1 [UTP]

Effect on paclitaxel-induced tubulin assembly (tubulin [1]; no exogenous GTP): stimulatory
SMILES: O=c1[nH]c(=O)c2ncn([C@@H]3O[C@H](COP(=O)(O)OP(=O)(O)OP(=O)(O)O)[C@@H](O)[C@H]3O)c2[nH]1 [XTP]

Extent of tubulin assembly (tubulin [1]; tubulin and paclitaxel both at 10 μM, no GTP, no MAPs): negligible assembly
SMILES: CC(=O)O[C@H]1C(=O)[C@@]2(C)[C@H]([C@H](OC(=O)c3ccccc3)[C@]3(O)C[C@H](OC(=O)[C@H](O)[C@@H](NC(=O)c4ccccc4)c4ccccc4)C(C)=C1C3(C)C)[C@]1(OC(C)=O)CO[C@@H]1C[C@@H]2O [paclitaxel, Paclitaxel]
Critical concentration of tubulin (tubulin [4]; no GTP, no MAPs, obtained previously): 22 to 28 µM
Critical concentration of tubulin (tubulin [4]; with MAPs, different protein preparations): 2 to 5 µM
Reduction in critical concentration by subtilisin treatment (tubulin [5]; 15 μM to 1.6 μM): ~10 fold
Critical concentration of tubulin (tubulin [5]; 30 °C, MAPs alone added): about 3.5 μM
Critical concentration of tubulin (tubulin [5]; both MAPs and GTP added): less than 1 μM
Critical concentration of subtilisin-treated tubulin (tubulin [5]; subtilisin-treated tubulin): 1.6 µM
